Reference: ChEMBL document CHEMBL5705890, “Antitumor activity of an allosteric inhibitor of centromere-associated protein-E” (Proc Natl Acad Sci U S A, 2010)

Assays:
Format in all cases: functional
786-0 = experiment: Anticancer activity against human 786-0 cells assessed as cell growth inhibition measured after 72 hrs by DAPI staining based analysis
Procedure, shortened: (§1)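 Cells were seeded and, after 24 h, DNA content was read as T0. Cells were then exposed to varying drug concentrations for a further 72 h (T72). Fixed cells were DAPI-stained and DNA content measured by automated imaging. T72 values were normalized to T0. GI50 is the concentration giving 50% growth inhibition between T0 and Ymax, obtained by curve fitting.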

A2780 = experiment: Anticancer activity against human A2780 cells assessed as cell growth inhibition measured after 72 hrs by DAPI staining based analysis; procedure, shortened: as §1
[1] = Anticancer activity against human BC1 cells assessed as cell growth inhibition measured after 72 hrs by DAPI staining based analysis; procedure, shortened: as §1
BT-474 = experiment: Anticancer activity against human BT-474 cells assessed as cell growth inhibition measured after 72 hrs by DAPI staining based analysis
Procedure, shortened: (§2)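 Cells were seeded, and DNA content at 24 h after seeding (T0) was read by imaging of fixed, DAPI-stained cells. Cells were then exposed to a range of drug concentrations for a further 72 h (T72) and DNA content was read again. T72 values were normalized to T0, and GI50 was taken from curve fits as the concentration giving 50% growth inhibition relative to T0 and Ymax.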

CGTH-W-1 = experiment: Anticancer activity against human CGTH-W-1 cells assessed as cell growth inhibition measured after 72 hrs by DAPI staining based analysis; procedure, shortened: as §2
[2] = Anticancer activity against human COLO-704 cells assessed as cell growth inhibition measured after 72 hrs by DAPI staining based analysis
Procedure, shortened: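 Cells seeded, DAPI-stained DNA content of fixed cells read by imaging 24 h after seeding (T0), and again after a further 72 h exposure to a range of drug concentrations (T72). T72 values were normalized to T0. Curve fits gave the concentration producing 50% growth inhibition relative to T0 and Ymax (GI50).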

HCT-116 = experiment: Anticancer activity against human HCT-116 cells assessed as cell growth inhibition measured after 72 hrs by DAPI staining based analysis
MCF7 = experiment: Anticancer activity against human MCF7 cells assessed as cell growth inhibition measured after 72 hrs by DAPI staining based analysis
[3] = Anticancer activity against human MT-3 cells assessed as cell growth inhibition measured after 72 hrs by DAPI staining based analysis
[4] = Anticancer activity against human MV-522 cells assessed as cell growth inhibition measured after 72 hrs by DAPI staining based analysis; details: MV522
NCI-H2171 = experiment: Anticancer activity against human NCI-H2171 cells assessed as cell growth inhibition measured after 72 hrs by DAPI staining based analysis
OVCAR-8 = experiment: Anticancer activity against human OVCAR-8 cells assessed as cell growth inhibition measured after 72 hrs by DAPI staining based analysis
RXF 393 = experiment: Anticancer activity against human RXF 393 cells assessed as cell growth inhibition measured after 72 hrs by DAPI staining based analysis
[5] = Anticancer activity against human SCC-13 cells assessed as cell growth inhibition measured after 72 hrs by DAPI staining based analysis
SCC-4 = experiment: Anticancer activity against human SCC-4 cells assessed as cell growth inhibition measured after 72 hrs by DAPI staining based analysis
[6] = Anticancer activity against human NL-SCLC3 cells assessed as cell growth inhibition measured after 72 hrs by DAPI staining based analysis
SW684 = experiment: Anticancer activity against human SW684 cells assessed as cell growth inhibition measured after 72 hrs by DAPI staining based analysis
SW837 = experiment: Anticancer activity against human SW837 cells assessed as cell growth inhibition measured after 72 hrs by DAPI staining based analysis
T47D = experiment: Anticancer activity against human T47D cells assessed as cell growth inhibition measured after 72 hrs by DAPI staining based analysis
U2OS = experiment: Anticancer activity against human U2OS cells assessed as cell growth inhibition measured after 72 hrs by DAPI staining based analysis
UACC-62 = experiment: Anticancer activity against human UACC-62 cells assessed as cell growth inhibition measured after 72 hrs by DAPI staining based analysis
647-V = experiment: Anticancer activity against human 647-V cells assessed as cell doubling measured for 72 hrs by DAPI staining based analysis
A-375 = experiment: Anticancer activity against human A-375 cells assessed as cell doubling measured for 72 hrs by DAPI staining based analysis
A-427 = experiment: Anticancer activity against human A-427 cells assessed as cell doubling measured for 72 hrs by DAPI staining based analysis
ARH-77 = experiment: Anticancer activity against human ARH-77 cells assessed as cell doubling measured for 72 hrs by DAPI staining based analysis
BE(2)-C = experiment: Anticancer activity against human BE2C cells assessed as cell doubling measured for 72 hrs by DAPI staining based analysis
C3A = experiment: Anticancer activity against human C3A cells assessed as cell doubling measured for 72 hrs by DAPI staining based analysis
CAL-27 = experiment: Anticancer activity against human CAL-27 cells assessed as cell doubling measured for 72 hrs by DAPI staining based analysis
HuP-T4 = experiment: Anticancer activity against human HuP-T4 cells assessed as cell doubling measured for 72 hrs by DAPI staining based analysis
HuT78 = experiment: Anticancer activity against human HuT78 cells assessed as cell doubling measured for 72 hrs by DAPI staining based analysis
MDA-MB-453 = experiment: Anticancer activity against human MDA-MB-453 cells assessed as cell doubling measured for 72 hrs by DAPI staining based analysis
MES-SA = experiment: Anticancer activity against human MES-SA cells assessed as cell doubling measured for 72 hrs by DAPI staining based analysis
NCI-H1299 [7] = experiment: Anticancer activity against human NCI-H1299 cells assessed as cell doubling measured for 72 hrs by DAPI staining based analysis
NCI-H630 = experiment: Anticancer activity against human NCI-H630 cells assessed as cell doubling measured for 72 hrs by DAPI staining based analysis
SCC-25 = experiment: Anticancer activity against human SCC-25 cells assessed as cell doubling measured for 72 hrs by DAPI staining based analysis
[8] = Anticancer activity against human NL-SCLC3 cells assessed as cell doubling measured for 72 hrs by DAPI staining based analysis
SH-4 = experiment: Anticancer activity against human SH-4 cells assessed as cell doubling measured for 72 hrs by DAPI staining based analysis
SW872 = experiment: Anticancer activity against human SW872 cells assessed as cell doubling measured for 72 hrs by DAPI staining based analysis
NCI-H460 = experiment: Antitumor activity against human NCI-H460 cells in xenograft model assessed as difference between median time to endpoint time of treated versus control group at 125 mg/kg
SK-OV-3 = experiment: Antitumor activity against human SK-OV-3 cells in xenograft model assessed as difference between median time to endpoint time of treated versus control group at 125 mg/kg
NCI-H1299 [9] = experiment: Antitumor activity against human NCI-H1299 cells in xenograft model assessed as tumor growth delay at 62.5 mg/kg relative to control

Question: For `CC(C)Oc1ccc(C(=O)N[C@H](CNC(=O)CN(C)C)Cc2ccc(-c3cn4cccc([C@H](C)O)c4n3)cc2)cc1Cl` [GSK-923295A], which GI50 (786-0) is on record?
Answer: 45 nM

Question: What about the GI50 (A2780) of the same molecule?
Answer: 13 nM

Question: What about the GI50 [1] of the same molecule?
Answer: 83 nM

Question: What about the GI50 (BT-474) of the same molecule?
Answer: 110 nM

Question: What about the GI50 (CGTH-W-1) of the same molecule?
Answer: 30 nM

Question: And the GI50 [2]?
Answer: 69 nM

Question: What about the GI50 (HCT-116) of the same molecule?
Answer: 31 nM

Question: And the GI50 (MCF7)?
Answer: 29 nM

Question: And the GI50 [3]?
Answer: 41 nM

Question: And the GI50 [4]?
Answer: 48 nM

Question: What about the GI50 (NCI-H2171) of the same molecule?
Answer: 24 nM

Question: What about the GI50 (OVCAR-8) of the same molecule?
Answer: 50 nM

Question: What about the GI50 (RXF 393) of the same molecule?
Answer: 32 nM

Question: What about the GI50 [5] of the same molecule?
Answer: 58 nM

Question: What about the GI50 (SCC-4) of the same molecule?
Answer: 28 nM

Question: And the GI50 [6]?
Answer: 31 nM

Question: What about the GI50 (SW684) of the same molecule?
Answer: 5020 nM

Question: What about the GI50 (SW837) of the same molecule?
Answer: 33 nM

Question: And the GI50 (T47D)?
Answer: 29 nM

Question: What about the GI50 (U2OS) of the same molecule?
Answer: 45 nM

Question: And the GI50 (UACC-62)?
Answer: 25 nM

Question: What about the Activity (647-V) of the same molecule?
Answer: 2.72

Question: What about the Activity (A-375) of the same molecule?
Answer: 3.04

Question: And the Activity (A-427)?
Answer: 2.46

Question: And the Activity (ARH-77)?
Answer: 1.62

Question: And the Activity (BE(2)-C)?
Answer: 2.28

Question: And the Activity (C3A)?
Answer: 2.23

Question: And the Activity (CAL-27)?
Answer: 2.55

Question: What about the Activity (HuP-T4) of the same molecule?
Answer: 1.09

Question: What about the Activity (HuT78) of the same molecule?
Answer: 2.89

Question: And the Activity (MDA-MB-453)?
Answer: 2.26

Question: And the Activity (MES-SA)?
Answer: 3.22

Question: What about the Activity (NCI-H1299 [7]) of the same molecule?
Answer: 2.78

Question: What about the Activity (NCI-H630) of the same molecule?
Answer: 2.04

Question: What about the Activity (SCC-25) of the same molecule?
Answer: 2.99

Question: And the Activity [8]?
Answer: 2.68

Question: What about the Activity (SH-4) of the same molecule?
Answer: 3.12

Question: And the Activity (SW872)?
Answer: 2.43

Question: And the Time (NCI-H460)?
Answer: 37.2 days

Question: What about the Time (SK-OV-3) of the same molecule?
Answer: >95 days

Question: And the Activity (NCI-H1299 [9])?
Answer: 15%
